Measurements as given in BindingDB's records for doi:10.1016/j.bmcl.2009.05.124 (Amgen, 2009).

What follows are molecules tested against Neuromedin-B receptor (Homo sapiens, UniProt P28336) (assay: Displacement of [125I]-(D-Tyr0)NMB from human neuromedin B receptor transfected in HEK293 cells).
Neuromedin-B receptor, sequence (P28336 whole entry): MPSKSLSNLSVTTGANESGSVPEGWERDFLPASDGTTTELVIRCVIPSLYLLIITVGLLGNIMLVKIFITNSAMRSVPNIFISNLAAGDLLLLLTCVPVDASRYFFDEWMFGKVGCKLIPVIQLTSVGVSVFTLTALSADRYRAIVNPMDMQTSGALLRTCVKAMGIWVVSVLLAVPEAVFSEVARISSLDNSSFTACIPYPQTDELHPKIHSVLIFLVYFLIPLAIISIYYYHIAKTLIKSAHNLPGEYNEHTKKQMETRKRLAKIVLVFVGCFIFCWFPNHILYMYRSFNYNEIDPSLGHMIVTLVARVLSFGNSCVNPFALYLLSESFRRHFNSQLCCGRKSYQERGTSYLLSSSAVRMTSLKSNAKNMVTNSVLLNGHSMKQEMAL
Summary of the method: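 Whole-cell competition binding used 1 × 10⁶ HEK293 cells stably transfected with hNMBR, with 150 pM ¹²⁵I-[D-Tyr0]NMB (2200 Ci/mmol), in DMEM for 1 h at room temperature. Bound ligand was separated by filtration and total bound counts were measured. Day-to-day standard error was <30%; well-to-well variability was <10%.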
With `Cc1ccc2c(c1)NC(c1ccccc1C(F)(F)F)C1C(=O)CC(C)(C)CC1=N2` (configuration not stated) [3,3,8-trimethyl-11-(2-(trifluoromethyl)phenyl)-2,3,4,5,10,11-hexahydro-1H-dibenzo[b,e][1,4]diazepin-1-one] the IC50 was 250 nM. Work on `CSc1ccccc1C1Nc2cc(C)ccc2N=C2CC3(CCCC3)CC(=O)C21` (configuration not stated) [8'-methyl-11'-(2-(methylthio)phenyl)-4',5',10',11'-tetrahydrospiro[cyclopentane-1,3'-dibenzo[b,e][1,4]diazepin]-1'(2'H)-one] yielded an IC50 of 250 nM. With `Cc1ccc2c(c1)NC(c1c(F)cccc1Cl)C1C(=O)CCC1=N2` (configuration not stated) [10-(2-chloro-6-fluorophenyl)-7-methyl-2,3,9,10-tetrahydrobenzo[b]cyclopenta[e][1,4]diazepin-1(4H)-one] the IC50 was 10000 nM. `Cc1ccc2c(c1)NC(c1c(F)cccc1Cl)C1C(=O)CC3(CCCC3)CC1=N2` (configuration not stated) [11'-(2-chloro-6-fluorophenyl)-8'-methyl-4',5',10',11'-tetrahydrospiro[cyclopentane-1,3'-dibenzo[b,e][1,4]diazepin]-1'(2'H)-one] showed an IC50 of 280 nM. Molecule `CC1(C)CC(=O)C2C(=Nc3ccc(C#N)cc3NC2c2c(F)cccc2Cl)C1` (configuration not stated) [11-(2-chloro-6-fluorophenyl)-3,3-dimethyl-1-oxo-2,3,4,5,10,11-hexahydro-1H-dibenzo[b,e][1,4]diazepine-8-carbonitrile] has an IC50 of 1300 nM. With `CC1(C)CC(=O)C2C(=Nc3ccc(C(N)=O)cc3NC2c2c(F)cccc2Cl)C1` (configuration not stated) [11-(2-chloro-6-fluorophenyl)-3,3-dimethyl-1-oxo-2,3,4,5,10,11-hexahydro-1H-dibenzo[b,e][1,4]diazepine-8-carboxamide] the IC50 was 10000 nM. `CC1(C)CC(=O)C2C(=Nc3ccc(C(=O)O)cc3NC2c2c(F)cccc2Cl)C1` (configuration not stated) [11-(2-chloro-6-fluorophenyl)-3,3-dimethyl-1-oxo-2,3,4,5,10,11-hexahydro-1H-dibenzo[b,e][1,4]diazepine-8-carboxylic acid] was tested, and the IC50 was 10000 nM. `CC1(C)CC(=O)C2C(=Nc3ccc(OC(F)(F)F)cc3NC2c2c(F)cccc2Cl)C1` (configuration not stated) [11-(2-chloro-6-fluorophenyl)-3,3-dimethyl-8-(trifluoromethoxy)-2,3,4,5,10,11-hexahydro-1H-dibenzo[b,e][1,4]diazepin-1-one] showed an IC50 of 1300 nM. `CC1(C)CC(=O)C2C(=Nc3ccc(O)cc3NC2c2c(F)cccc2Cl)C1` (configuration not stated) [11-(2-chloro-6-fluorophenyl)-8-hydroxy-3,3-dimethyl-2,3,4,5,10,11-hexahydro-1H-dibenzo[b,e][1,4]diazepin-1-one] gave an IC50 of 10000 nM. In the case of `Cc1ccc2c(c1)NC(c1ccccc1Cl)C1C(=O)CC(C)(C)CC1=N2` (configuration not stated) [11-(2-chlorophenyl)-3,3,8-trimethyl-2,3,4,5,10,11-hexahydro-1H-dibenzo[b,e][1,4]diazepin-1-one], the IC50 is reported as 280 nM. For `Cc1ccc2c(c1)NC(c1ccccc1F)C1C(=O)CC(C)(C)CC1=N2` (configuration not stated) [11-(2-fluorophenyl)-3,3,8-trimethyl-2,3,4,5,10,11-hexahydro-1H-dibenzo[b,e][1,4]diazepin-1-one], the IC50 was 1300 nM. With `Cc1ccc2c(c1)NC(c1ccccc1C(F)(F)F)C1C(=O)CC3(CCCC3)CC1=N2` (stereo not drawn) [(-)-8'-methyl-11'-(2-(trifluoromethyl)phenyl)-4',5',10',11'-tetrahydrospiro[cyclopentane-1,3'-dibenzo[b,e][1,4]diazepin]-1'(2'H)-one] the IC50 was 96 nM.
